The nature of assay [1]: Her2 expression decrease, cell viability multiplex – SKBR3 breast tumor cells, AlphaScreen, ATP viability, primary screen (AID 461;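 active = Her2 level under about 52% in both replicate screens, with viability over 70% of control, limit read from the data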;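 as to Her2 level: lower value means less Her2 protein in the cells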;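 as to viability: percent of carrier control wells set as 100% viability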). The following applies: SKBR3 Her2 protein level, 18-24 h, measured here: SKBR3 viability, ATP luminescence, at 10 µM.
In assay [2] the target is Receptor tyrosine-protein kinase erbB-2 (Homo sapiens) (UniProt P04626). Described as above. The following applies: 18-24 h, at 10 µM, stronger effect = lower value.
Assay [3] in a line: reduced viability of SK-BR-3 breast cancer cells – cell-based, 24 h, human, pilot screen (AID 572;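 active = viability at or below 10% of carrier control in both of two separate runs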;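 also: compound exposure lasted between 18 and 24 h rather than exactly 24 h; 100% = carrier-treated control wells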). The following applies: SK-BR-3 viability, CellTiter-Glo luminescence, at 10 µM, stronger effect = lower value.
Assay [4] can be described thus: HUVEC growth inhibition – cell-based, human, primary screen (AID 575;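 active = viability at or below 30% in both replicate assays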;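 also: 100% = median of untreated cell wells with 0.1% DMSO on each plate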). The following applies: HUVEC proliferation, CellTiter-Glo luminescence, 72 h; at 10 µM; stronger effect = lower value. A digest of the protocol: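 material = primary HUVEC, no more than 12 passages | input = 1250 cells per well | controls = vehicle and MePR control wells | measured by = CTG luminescence | times = 72 h compound incubation | format = collagen-coated 384-well format | read-out = % viability vs DMSO wells | doses = single 10 µM dose, 0.1% DMSO, from 5x medium stock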

Assay [5] in a line: H69AR cell proliferation blockers – human, duplicate replicates, primary screen (AID 580;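 active = viability at or under a set limit in both replicates, limit being median viability minus 3 SD, cut at about 48% in these data, passing the limit was not always enough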;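 also: 100% = mean luminescence of untreated wells and 0% = no signal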). The following applies: H69AR lung tumor cells viability, ATP luminescence, 72 h; at 10 µM; stronger effect = lower value.
Assay [6] can be described thus: MRP1 drug-resistance reversers in H69AR cells – cell-based, doxorubicin co-treatment, pilot screen (AID 601;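 active = viability loss from added drug above about 55%, and viability with drug at most 40%, in both replicates, limit read from the data, passing the limit was not always enough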). The following applies: CellTiter-Glo, 72 h, at 10 µM; for differential viability (reversal): stronger effect = higher value.
The nature of assay [7]: yeast transport mutant growth inhibition pilot in 384-well plates, post-Golgi transport modulator project (AID 636; in the data active = inhibition above about 31%). The following applies: absorbance 615 nm, about 18 h, stronger effect = higher value.
Assay [8] is described as follows: growth suppression of yeast trafficking mutant, preliminary HTS, modulators of trafficking downstream of Golgi apparatus project, 1536-format plate, OD 615 nm (AID 637). The following applies: yeast transport mutant growth, absorbance 615 nm, 18 h; stronger effect = higher value.
The mark [9] stands for this setting: H69AR cells + 2 uM doxorubicin, measured here: viability with 2 uM doxorubicin, stronger effect = lower value.
Where [10] appears, read: H69AR cells, compound alone cytotoxicity.

Activity calls are given as the source filed them. Rule as the data show it, unless noted: active = inhibition above about 30%; inactive = the rest.

Sequence of Receptor tyrosine-protein kinase erbB-2 (Homo sapiens) (P04626 whole entry, looked up): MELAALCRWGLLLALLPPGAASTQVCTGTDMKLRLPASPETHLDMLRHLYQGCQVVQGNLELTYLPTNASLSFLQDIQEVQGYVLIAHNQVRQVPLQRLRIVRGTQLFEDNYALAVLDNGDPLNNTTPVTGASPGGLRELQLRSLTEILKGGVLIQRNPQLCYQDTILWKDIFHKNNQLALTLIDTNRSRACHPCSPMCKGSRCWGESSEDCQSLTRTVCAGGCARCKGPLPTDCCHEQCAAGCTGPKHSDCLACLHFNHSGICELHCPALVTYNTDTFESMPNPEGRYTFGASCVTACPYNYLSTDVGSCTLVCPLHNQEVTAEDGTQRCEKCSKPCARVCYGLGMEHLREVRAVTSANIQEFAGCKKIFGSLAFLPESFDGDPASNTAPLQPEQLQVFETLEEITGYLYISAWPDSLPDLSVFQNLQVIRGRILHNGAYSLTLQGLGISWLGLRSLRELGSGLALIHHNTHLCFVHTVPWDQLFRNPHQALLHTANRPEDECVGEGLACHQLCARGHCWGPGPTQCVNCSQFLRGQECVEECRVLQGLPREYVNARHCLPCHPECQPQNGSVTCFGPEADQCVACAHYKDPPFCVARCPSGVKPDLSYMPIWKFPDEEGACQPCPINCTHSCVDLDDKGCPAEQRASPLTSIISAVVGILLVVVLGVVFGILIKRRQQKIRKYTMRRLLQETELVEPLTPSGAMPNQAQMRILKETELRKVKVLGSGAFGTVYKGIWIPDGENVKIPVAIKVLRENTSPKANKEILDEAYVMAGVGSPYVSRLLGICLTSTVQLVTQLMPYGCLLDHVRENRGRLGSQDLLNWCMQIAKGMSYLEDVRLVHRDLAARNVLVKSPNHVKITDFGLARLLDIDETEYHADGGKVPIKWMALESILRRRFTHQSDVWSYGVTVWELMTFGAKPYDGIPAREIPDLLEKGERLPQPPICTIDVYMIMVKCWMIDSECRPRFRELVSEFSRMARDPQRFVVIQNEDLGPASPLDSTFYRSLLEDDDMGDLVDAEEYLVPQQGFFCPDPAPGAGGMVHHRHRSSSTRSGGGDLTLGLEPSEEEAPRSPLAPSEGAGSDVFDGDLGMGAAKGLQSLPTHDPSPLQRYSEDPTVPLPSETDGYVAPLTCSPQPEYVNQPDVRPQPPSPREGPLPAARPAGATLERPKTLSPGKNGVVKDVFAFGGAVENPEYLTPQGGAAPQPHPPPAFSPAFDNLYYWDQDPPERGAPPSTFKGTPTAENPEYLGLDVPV

As for `COC(=O)C(C)C1Sc2ccccc2NC1=O` (stereo not given), the viability in assay [1] is 121%; in assay [3], 121% (inactive); in assay [4] it was 119% (inactive); in assay [5], 93.9% (inactive); in assay [6] (setting [9]) it was 81.8%; in assay [6] (setting [10]) it was 93.9%. Moreover, the Her2 level in assay [2] is 100% (inactive). Also, the differential viability (reversal) in assay [6] (H69AR cells + 2 uM doxorubicin) was 12.1% (inactive). In addition, the values for the inhibition in assay [7] and in assay [8] were -7.7% (inactive) and 2.83% (inactive), respectively.
In the case of `CN(Cc1ccccc1)C(=O)CNC(=O)Cn1cnc2ccccc2c1=O`, the viability in assay [1] was 100%; in assay [3], 100% (inactive); in assay [4], 91.9% (inactive); in assay [5], 100% (inactive); in assay [6] (setting [9]), 90.8%; in assay [6] (setting [10]), 100%. In assay [2], the Her2 level was 83% (inactive). For the same molecule, the differential viability (reversal) in assay [6] (H69AR cells + 2 uM doxorubicin) was 9.23% (inactive). The figures for the inhibition in assay [7] and in assay [8] were -3.11% (inactive) and -5.71% (inactive), respectively.
For `Cc1nn(-c2ccc(F)cc2)c(C)c1NS(=O)(=O)c1ccc(Cl)cc1`, the viability in assay [1] was 106%; in assay [3] it was 106% (inactive); in assay [4], 90.9% (inactive); in assay [5], 77% (inactive); in assay [6] (setting [9]), 82.2%; in assay [6] (setting [10]) it was 77%. In addition, the Her2 level in assay [2] was 85% (inactive). The differential viability (reversal) in assay [6] (H69AR cells + 2 uM doxorubicin) is -5.18% (inactive). In addition, the inhibition in assay [7] was -8.27% (inactive); in assay [8], -2.79% (inactive).
Turning to `COc1ccc(C2CC(=O)C3=C(C2)Nc2ccccc2N(C(=O)C2CC2)C3c2cccnc2)cc1OC` (stereo not given), the viability is 99.5% in assay [1]; 99.5% (inactive) in assay [3]; 89% (inactive) in assay [4]; 97.9% (inactive) in assay [5]; 96.1% in assay [6] (setting [9]); 97.9% in assay [6] (setting [10]). Besides, the Her2 level in assay [2] was 96.5% (inactive). Also, the differential viability (reversal) in assay [6] (H69AR cells + 2 uM doxorubicin) is 1.81% (inactive). The inhibition in assay [7] is -0.79% (inactive); in assay [8] it was -1.67% (inactive).
Regarding `Cc1ccc(-c2nn(-c3ccccc3)cc2CN(Cc2ccccc2)C(=O)CCC(=O)O)o1`, the viability was 100% in assay [1]; 100% (inactive) in assay [3]; 86.5% (inactive) in assay [4]; 85.7% (inactive) in assay [5]; 76.7% in assay [6] (setting [9]); 85.7% in assay [6] (setting [10]). The Her2 level in assay [2] is 94% (inactive). In assay [6] (H69AR cells + 2 uM doxorubicin), the differential viability (reversal) is 8.97% (inactive). Also, the inhibition in assay [7] was -5.07% (inactive); in assay [8], 3.02% (inactive).
Consider `COc1cccc(-c2noc(C3CCCN(C(=O)Cc4ccccc4)C3)n2)c1` (stereo not given), for which the viability in assay [1] was 95%; in assay [3] it was 95% (inactive); in assay [4], 104% (inactive); in assay [5], 85% (inactive); in assay [6] (setting [9]) it was 87.3%; in assay [6] (setting [10]) it was 85%. In addition, in assay [2], the Her2 level is 94% (inactive). Also, the differential viability (reversal) in assay [6] (H69AR cells + 2 uM doxorubicin) is -2.34% (inactive). The values for the inhibition in assay [7] and in assay [8] were -0.65% (inactive) and -3.97% (inactive), respectively.
On to `O=C(OCC(=O)N1CCCC1)c1ccccc1OCc1ccccc1`, for which the viability in assay [1] is 96%; in assay [3] it was 96% (inactive); in assay [4] it was 73.2% (inactive); in assay [5], 99.4% (inactive); in assay [6] (setting [9]) it was 88.3%; in assay [6] (setting [10]), 99.4%. The Her2 level in assay [2] is 79.5% (inactive). Besides, the differential viability (reversal) in assay [6] (H69AR cells + 2 uM doxorubicin) was 11.1% (inactive). Moreover, the inhibition is -7.7% (inactive) in assay [7] and 1.31% (inactive) in assay [8].
On to `C[C@H](NC(=O)Nc1cccc(C(F)(F)F)c1)C(=O)O`, for which the viability in assay [1] was 108%; in assay [3], 108% (inactive); in assay [4], 94.3% (inactive); in assay [5] it was 93.2% (inactive); in assay [6] (setting [9]), 87.9%; in assay [6] (setting [10]), 93.2%. The Her2 level in assay [2] was 108% (inactive). Besides, in assay [6] (H69AR cells + 2 uM doxorubicin), the differential viability (reversal) is 5.33% (inactive). Also, the values for the inhibition in assay [7] and in assay [8] were -3.07% (inactive) and 1.61% (inactive), respectively.
As for `C=CCn1c(-c2ccc(OC)cc2)nc2ccccc21`, the viability was 118% in assay [1]; 118% (inactive) in assay [3]; 110% (inactive) in assay [4]; 95.5% (inactive) in assay [5]; 90.8% in assay [6] (setting [9]); 95.5% in assay [6] (setting [10]). Further, in assay [2], the Her2 level was 99.5% (inactive). Also, the differential viability (reversal) in assay [6] (H69AR cells + 2 uM doxorubicin) was 4.69% (inactive). The inhibition in assay [7] is -4.27% (inactive); in assay [8], 3.71% (inactive).
On to `O=C(CCN1C(=O)C2C3C=CC(C3)C2C1=O)NC1CCCc2ccccc21` (stereo not given), for which the viability in assay [1] is 81%; in assay [3], 81% (inactive); in assay [4], 76.7% (inactive); in assay [5] it was 94.2% (inactive); in assay [6] (setting [9]), 87.7%; in assay [6] (setting [10]), 94.2%. For the same molecule, the Her2 level in assay [2] is 90.5% (inactive). In assay [6] (H69AR cells + 2 uM doxorubicin), the differential viability (reversal) is 6.45% (inactive). Further, the figures for the inhibition in assay [7] and in assay [8] were -1.89% (inactive) and 5.57% (inactive), respectively.
As for `CC(=O)N1CCC2(CC1)CC(=O)c1cc(OCC(=O)NCc3ccc(C)cc3)ccc1O2`, the viability in assay [1] was 97%; in assay [3], 97% (inactive); in assay [4], 99.4% (inactive); in assay [5] it was 90% (inactive); in assay [6] (setting [9]), 90.3%; in assay [6] (setting [10]), 90%. In addition, in assay [2], the Her2 level was 84% (inactive). The differential viability (reversal) in assay [6] (H69AR cells + 2 uM doxorubicin) was -0.255% (inactive). Also, the inhibition in assay [7] was -2.76% (inactive); in assay [8] it was 0.91% (inactive).
Turning to `Nc1cc(-c2ccc(Br)cc2)nn1S(=O)(=O)c1ccccc1`, the viability was 90% in assay [1]; 90% (inactive) in assay [3]; 74.2% (inactive) in assay [4]; 88% (inactive) in assay [5]; 87.5% in assay [6] (setting [9]); 88% in assay [6] (setting [10]). Also, the Her2 level in assay [2] was 108% (inactive). For the same molecule, the differential viability (reversal) in assay [6] (H69AR cells + 2 uM doxorubicin) was 0.535% (inactive). Also, the figures for the inhibition in assay [7] and in assay [8] were 0.26% (inactive) and 3.67% (inactive), respectively.
Regarding `COc1cc(NC(=O)C2CC(c3cccc(OC)c3OC)=NO2)cc(OC)c1OC` (stereo not given), the viability was 83% in assay [1]; 83% (inactive) in assay [3]; 54.9% (inactive) in assay [4]; 27.3% (active) in assay [5]; 69.1% in assay [6] (setting [9]); 27.3% in assay [6] (setting [10]). Further, the Her2 level in assay [2] is 99% (inactive). For the same molecule, the differential viability (reversal) in assay [6] (H69AR cells + 2 uM doxorubicin) was -41.8% (inactive). The inhibition is 6.84% (inactive) in assay [7] and -4.18% (inactive) in assay [8].
Consider `CCCCN(CCCC)C(=O)CN(C)S(=O)(=O)c1ccc2c(c1)n(C)c(=O)c(=O)n2C`, for which the viability was 99.5% in assay [1]; 99.5% (inactive) in assay [3]; 113% (inactive) in assay [4]; 96.1% (inactive) in assay [5]; 92.7% in assay [6] (setting [9]); 96.1% in assay [6] (setting [10]). In assay [2], the Her2 level is 86% (inactive). Besides, the differential viability (reversal) in assay [6] (H69AR cells + 2 uM doxorubicin) is 3.39% (inactive). The inhibition in assay [7] is -2.24% (inactive); in assay [8], 2.38% (inactive).
Consider `NC(=O)CSc1nnc(-c2ccc(O)cc2)n1Cc1ccco1`, for which the viability in assay [1] is 108%; in assay [3], 108% (inactive); in assay [4] it was 105% (inactive); in assay [5], 98.6% (inactive); in assay [6] (setting [9]), 89.3%; in assay [6] (setting [10]), 98.6%. Further, the Her2 level in assay [2] was 102% (inactive). Further, the differential viability (reversal) in assay [6] (H69AR cells + 2 uM doxorubicin) was 9.33% (inactive). Moreover, the inhibition in assay [7] was -6% (inactive); in assay [8] it was 4.68% (inactive).
As to `Cn1c(=O)n(Cc2ccc(F)cc2)c(=O)c2c1nc1n2CCCN1Cc1ccccc1`, the viability in assay [1] is 88.5%; in assay [3], 88.5% (inactive); in assay [4], 78.4% (inactive); in assay [5], 70.1% (inactive); in assay [6] (setting [9]) it was 32.6%; in assay [6] (setting [10]), 70.1%. Further, in assay [2], the Her2 level was 80.5% (inactive). In assay [6] (H69AR cells + 2 uM doxorubicin), the differential viability (reversal) is 37.5% (inactive). The inhibition in assay [7] was 0% (inactive); in assay [8], 1.33% (inactive).
